Experimental data: paper PMC5819594 (Nano letters, 2017)
Entries after “also recorded” stand apart in the source; their conditions may differ. No end group written: not given here.

Assays:
p32 [1] = biological target: T1, p32 (Homo sapiens, UniProt Q07021); assay: fluorescence anisotropy; type: binding
T1 sequence (Q07021 74-282): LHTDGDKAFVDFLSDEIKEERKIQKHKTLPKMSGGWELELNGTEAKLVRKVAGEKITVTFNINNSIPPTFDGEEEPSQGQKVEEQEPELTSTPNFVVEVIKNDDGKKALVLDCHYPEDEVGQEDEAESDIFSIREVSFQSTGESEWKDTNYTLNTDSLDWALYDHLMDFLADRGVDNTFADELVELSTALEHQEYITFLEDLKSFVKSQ

tumors = settings: cited from earlier work
[2] = system: MCF10CA1a orthotopic tumor xenografts; assay: anti-tumor efficacy, MCF10CA1a breast cancer model; type: in vivo, human tumor cells in BALB/c nude mice; settings: for reduction of tumor volume versus PBS: i.v. every other day for 3 weeks, 7.5 mg of iron/kg, at three weeks
glioblastomas = settings: mice, cited from earlier work
MCF10CA1a tumors [3] = settings: cited from earlier work
[4] = system: tumor vessels of treated MCF10CA1a tumors; assay: NW homing to residual treated tumors; type: in vivo, mice; settings: for NW-positive tumor vessels: treated tumors after three weeks, five hours after last injection, n = 3/group
In short: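 MCF10CA1a tumor mice were treated for three weeks with FAM-labeled peptide-NWs. Five hours after the last injection, mice were perfused through the heart with PBS and tissues collected. Tumor sections were stained with anti-CD31 and DAPI and examined by confocal microscopy. Percentage of NW-positive vessels was scored in 10 random areas per section, n = 3/group, mean ±SD.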

[5] = system: tumor blood vessels (CD31); assay: CD31 blood vessel count in treated tumors; type: in vivo; settings: n = 3 mice per group; for average blood vessel count: CD31, 10 random fields at 20×
In short: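 Residual MCF10CA1a orthotopic tumors came from nude mice given peptide-coated NWs i.v. every other day for 3 weeks (7.5mg iron/kg), with a PBS control. Sections were stained with anti-CD31 and imaged by confocal microscopy. Vessels per field were counted, and groups were compared by one-way ANOVA with Tukey's post hoc test.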

MCF10CA1a tumors [6] = assay: tumor homing of homing peptide-D[KLAKLAK]2-NWs, MCF10CA1a; type: in vivo, human tumor cells in BALB/c nude mice; settings: for tumor homing and penetration of chimeric peptide-NWs: confocal microscopy
[7] = system: tumor-associated macrophages/myeloid cells; settings: ref Laakkonen et al., 2004; Fogal et al., 2008; cited from earlier work
p32 [8] = biological target: T1, p32; settings: LyP-1 linearized; no reference given; cited from earlier work
tumor macrophages = settings: LyP-1 alone, without drug, tumor macrophages in particular; cited from earlier work
[9] = mouse, in vivo
MMTV-PyMT tumors = assay: tumor homing in MMTV-PyMT model; type: in vivo, mouse; settings: MMTV-PyMT transgenic breast cancer mice
MCF10CA1a tumors [10] = assay: TUNEL staining of treated tumors; type: in vivo, human tumor cells in BALB/c nude mice; settings: treated tumors after three weeks
[11] = system: 4T1 mouse breast cancer tumors; assay: tumor homing in 4T1 model; type: in vivo; settings: 4T1 breast tumor model
In short: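 4T1 cells were maintained in DMEM with 10% FBS and 1% Glutamine-Pen-Strep at 37°C/5% CO2. 1 × 10^6 cells were implanted subcutaneously in the flanks of 4-week-old BALB/c mice. Peptide-coated NWs were assessed for homing to tumor vasculature and extravascular tumor tissue.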

MCF10CA1a tumors [12] = assay: histology; type: in vivo, human tumor cells in BALB/c nude mice; settings: end of 3-week treatment, H&E
In short: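 Orthotopic MCF10CA1a xenografts in BALB/c nude mice were treated i.v. with peptide-coated NWs every other day for 3 weeks at 7.5mg iron/kg. At the end of treatment, residual tumors were sectioned and stained with hematoxylin and eosin.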

[13] = system: MCF10CA1a cultured tumor cells; assay: cell death and caspase-3 activation in cultured tumor cells; type: cell-based, human; settings: Figure S8
NRP-1 = assay: peptide binding to NRP-1 before and after uPA treatment; settings: control peptide with active CendR motif, with and without uPA
LinTT1 = biological target: T2, LinTT1 (also: FAM-labeled); assay: fluorescence anisotropy
T2 chain: AKRGARSTA

In the case of AKRGARSTA [LinTT1], the Kd (p32 [1]) is reported as 8.7 µM.

For CGKRK, the “tumor homing and penetration of free peptide” value (tumors; CGKRK (no reference at the statement)) is listed as “does not extravasate and penetrate beyond tumor vessels”.

For “CGKRK-D[KLAKLAK]2 [CGKRK-D[KLAKLAK]2-NWs, reference compound]”, the “reduction of tumor volume versus PBS” value [2] is given as “about 50%”, the lifespan in glioblastoma (glioblastomas; more aggressive glioblastoma model) is given as “a substantial prolongation of the lifespan of the mice” and the “tumor growth in glioblastoma” value (glioblastomas; one glioblastoma model) is given as “the growth of tumors was essentially completely suppressed”. For the same molecule, the “tumor homing of CGKRK-D[KLAKLAK]2-NWs (as shown previously)” value (MCF10CA1a tumors [3]) was “accumulated in tumor blood vessels, without penetrating into extravascular tumor tissue”, the NW-positive tumor vessels [4] was 20% and the “average blood vessel count” value [5] was “almost similar to LinTT1NW”.

With “CGKRKRA-D[KLAKLAK]2 [CGKRKRA-D[KLAKLAK]2-NWs]” the “tumor homing and penetration of chimeric peptide-NWs” value (MCF10CA1a tumors [6]) was “primarily localized with tumor blood vessels similar to LyP1”.

For CGNKRTRGC [LyP-1], the “overlap with tumor-associated macrophages/myeloid cells” value [7] is given as “substantial overlap with tumor-associated macrophages/myeloid cells in tumor tissue”, the “tumor homing and penetration of LyP-1” value (tumors) is given as “capable of penetrating into tumors and accumulates in the extravascular tumor tissue” and the p32-binding activity (p32 [8]) is given as “no detectable p32-binding activity”. For the same molecule, the “apoptosis in cells that take up the peptide” value (tumor macrophages) was “causes apoptosis in the cells that take up the peptide most avidly, tumor macrophages in particular”.

For “CGRKR(NH2)-D[KLAKLAK]2 [CGRKR(NH2)-D[KLAKLAK]2-NWs]”, the “tumor homing and penetration of chimeric peptide-NWs” value (MCF10CA1a tumors [6]) was “primarily localized with tumor blood vessels similar to LyP1”.

With “LinTT1-D[KLAKLAK]2 [LinTT1-D[KLAKLAK]2-NWs]” the toxicity [9] was “no significant toxicity”, the “tumor homing, MMTV-PyMT” value (MMTV-PyMT tumors) was “efficiently homed to the vasculature of the 4T1 and MMTV-PyMT tumors, accumulating also in extravascular tumor tissue” and the “tumor homing and penetration of chimeric peptide-NWs” value (MCF10CA1a tumors [6]) was “highly effective in extravasating and penetrating tumor parenchyma; also recorded: superior to other chimeric peptide-NWs; also recorded: partially co-localize with tumor blood vessels (CD31), but most of the NWs are outside the blood vessels in the extravascular tumor tissue”. The “tumor accumulation relative to CGKRK-D[KLAKLAK]2-NWs” value (MCF10CA1a tumors [6]; quantified NW fluorescence) was “over 7 fold”, the “apoptosis by TUNEL staining” value (MCF10CA1a tumors [10]) was “apoptosis in the LinTT1D[KLAKLAK]2-NW tumor rims, where it co-localized with the NWs” and the “anti-tumor activity” value ([2]; 3 weeks, 7.5 mg of iron/kg i.v. every other day) was “essentially no tumor growth; also recorded: more effective than the previous NPs”. The “reduction of tumor volume versus PBS” value [2] was “about 90%”, the “mice in which tumor seemed to have disappeared” value ([2]; one of two experiments, 3 weeks) was “four out of 6 mice” and the tumors regressed ([2]; proportion of tumors, LinTT1D(KLAKLAK)2-NW group) was 10/14. For the same molecule, the “tumor homing, 4T1” value [11] was “efficiently homed to the vasculature of the 4T1 and MMTV-PyMT tumors, accumulating also in extravascular tumor tissue”, the “necrosis and apoptotic nuclei in residual tumors” value (MCF10CA1a tumors [12]) was “extensive necrosis and a thin rim of tumor tissue around the necrotic core that contained many apparently apoptotic nuclei” and the “cell death and caspase-3 activation” value [13] was “cell death accompanied by activation of caspase-3”. The NW-positive tumor vessels [4] was “Approximately 68%”, the “accumulation in treated tumors” value ([4]; tumors treated with LinTT1D(KLAKLAK)2-NWs for 3 weeks) was “no apparent decline in accumulation” and the “average blood vessel count” value [5] was “marked reduction of blood vessels”. The “reduction of blood vessels versus PBS control” value ([5]; CD31, after treatment) was “more than 6 fold”.

With RPARPAR the “binding to NRP-1 regardless of uPA” value (NRP-1) was “bound only to NRP-1 regardless of uPA treatment”.

B1: p32 (gC1qR/HABP) (protein)
chain: LHTDGDKAFVDFLSDEIKEERKIQKHKTLPKMSGGWELELNGTEAKLVRKVAGEKITVTFNINNSIPPTFDGEEEPSQGQKVEEQEPELTSTPNFVVEVIKNDDGKKALVLDCHYPEDEVGQEDEAESDIFSIREVSFQSTGESEWKDTNYTLNTDSLDWALYDHLMDFLADRGVDNTFADELVELSTALEHQEYITFLEDLKSFVKSQ
B1 showed a Kd (LinTT1) of 8.7 µM.
